Screening data (PubChem BioAssay)
The list is not random: actives were taken first. Their share in the collection is about 5.7%.
Mdm2-MdmX inh – inhibitors of human Mdm2/MdmX interaction | hit rate 3% among 330,000 | SaOS-2 split-luciferase Mdm2/MdmX complementation, luminescence | inhibition, % at 8 µM | AID 485346 | O15151+Q00987;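 active means inhibition of at least 50% at 8 µM in the primary screen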
T cruzi inh – T. cruzi replication inhibition | T. cruzi beta-gal in NIH3T3, luminescence, 90 h | inhibition, % (concentration not given with the values) | hit rate 1.4% among 300,000 | AID 1885;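 active means mean inhibition across valid replicates above about 55%, limit read from the data; inconclusive means mean below that limit but half or more replicates reach it; inactive means mean below it, under half of replicates reach it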;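 further: signal also drops with host cell toxicity which is not excluded here; higher percent means less beta-gal luminescence so fewer parasites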
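System: mouse NIH/3T3 fibroblasts infected with β-gal-expressing T. cruzi Tulahuen C4 / Input: NIH/3T3 cells, 5,000 per well / Buffer or medium: Low-serum DMEM with 2% FBS / Probe or stimulus: 5000 reporter trypomastigotes per well / Schedule: ≥90 h infection period, 3 h prior cell attachment / Measured by: GalScreen luminescence, 60 min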
SKKanGAS inh – SKKanGAS growth inhibition. S. pyogenes SKKanGAS, kanamycin growth, BacTiter-Glo, 6 h. inhibition, % at 7.5 µM. hit rate 1.3% among 300,000;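 active means mean replicate score, as percent of positive control median, at least 50; inconclusive means mean below 50 but one replicate at or above 50; inactive means mean and every replicate below 50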;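 further: strain carries kanamycin resistance gene driven by streptokinase promoter and grows in 40 µg/ml kanamycin; loss of luminescence reflects streptokinase promoter inhibition or plain growth inhibition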
CSC inhib – blocks cancer stem cells; hit rate 1.1% among 300,000; cancer stem cell-like cells viability, luminescence; AID 2717; inhibition, % at 7.5 µM; in the data active means inhibition above about 75%; inconclusive means no clear call, values can overlap the other calls; tested in HMLE shEcad cells
Beta cell apopt – blocks beta cell apoptosis. INS-1E cytokine-induced death, ATP luminescence, 48 h; percent of positive-control rescue, neutral wells zero. protection from apoptosis, % (concentration not given with the values). hit rate 0.8% among 300,000. AID 435005;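 active means Every replicate reaches about 75%, or at least half do and their mean reaches it too, limit read from the data; inconclusive means At least half of replicates reach the limit but their mean does not; inactive means Under half of replicates reach the limit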;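 further: higher means more ATP so stronger rescue from cytokine killing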
Calb FLC – affects C. albicans growth with fluconazole | C. albicans CaCi-2 (fluconazole-resistant clinical isolate) + fluconazole, Alamar Blue growth, 48 h | growth inhibition, % (test concentration not listed) | hit rate 0.57% among 300,000;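 active means growth inhibition above about 58% in most replicates, limit read from the data, passing the limit was not always enough; inconclusive means exactly half the replicates above a set limit; inactive means most replicates below a set limit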;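 further: all wells also contain fluconazole at 8 µg/ml as a sub-toxic cotreatment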
A number is an active result; 0 = inactive; ? = inconclusive; - = no result shown.

SMILES	Mdm2-MdmX inh	T cruzi inh	SKKanGAS inh	CSC inhib	Beta cell apopt	Calb FLC
COc1ccc(Cl)cc1NC(=O)CN(C)C(=O)CSc1ccc2c(c1)OCCO2	0	-	-	-	0	-
Cc1ccc2c(cnn2C(=O)CCCC(=O)NC(C)c2ccccc2)c1 (stereo not given)	0	0	0	0	0	0
Cc1cc(NC(=S)NC(=O)c2ccccc2)ccc1-c1cc2ccccc2oc1=O	0	0	0	0	0	0
C[C@H](CO)N1C[C@H](C)[C@H](CN(C)Cc2ccccc2)Oc2c(NC(=O)Nc3ccc(F)cc3)cccc2C1=O	0	-	-	0	0	-
CC1CCCN(CCCOc2ccc(Br)cc2Cl)C1 (stereo not given)	0	0	0	193.7	0	0
COc1ccc2[nH]c(CN3CCN(CCC(C)C)C(CCO)C3)c(C)c2c1 (stereo not given)	0	61	0	0	0	0
C[C@]12CCC[C@H](O1)[C@H]([C@@H](O)c1ccccc1)O2	0	-	-	0	0	-
C/C(=N\NC(=O)c1ccccc1)c1c(C)[nH]n(-c2ccccc2)c1=O	0	0	0	0	0	0
COc1ccccc1NC(=O)Nc1nc(CC(=O)N2CCN(c3ccccc3OC)CC2)cs1	0	0	59	-	0	0
O=C(OCc1ccc(COC(=O)c2ccc(O)cc2)cc1)c1ccc(O)cc1	0	0	58	0	0	0
COc1ccc(CCCC(=O)N/N=C/c2cccc(OC)c2O)cc1C	0	0	75.3	112.5	0	0
Cc1ccccc1C(=O)OCC(=O)Nc1cccc(S(=O)(=O)NC2=NCCC2)c1	0	-	-	0	0	-
Cc1nn2c(COc3ccc(NC(=O)c4ccccc4Cl)cc3)nnc2c2ccccc12	0	0	87	90	0	0
O=C(NCc1ccco1)c1ccc2c(c1)N(Cc1ccccc1)CCS2	0	0	0	128.7	0	0
O=C1c2ccccc2C(=O)C1c1ccnc2ccccc12	0	0	0	0	0	0
Cc1cccc(Cn2nc(-n3cccc3)c3c(C)cc(C)nc32)c1	0	0	55	0	0	0
COC(=O)Cn1cnc2c(nnn2-c2ccc(OC)cc2)c1=O	0	0	0	0	0	0
Cc1ccc2nc(NC(=O)c3ccc(NS(=O)(=O)c4cccs4)cc3)sc2c1	0	0	61.6	104.1	0	0
CC(CCc1ccccc1)NC(=O)CCC(=O)N1CCC(C(=O)O)CC1 (stereo not given)	0	0	0	0	0	0
COc1ccc2cc(C(=O)NCc3ccccc3)c(=Nc3ccc(C(=O)O)cc3)oc2c1	0	0	59	0	0	0
Cc1ccc(CNC(=O)c2ccc(N3CCC4(CC3)CC(c3ccccc3)=NO4)c(NC(=O)c3ccco3)c2)cc1	0	0	0	0	0	0
COc1cccc(Nc2nc(-c3cccc(N4C(=O)c5ccccc5C4=O)c3)cs2)c1	0	0	0	0	0	0
O=C(Nc1nc2c(F)cc(F)cc2s1)c1ccco1	0	0	0	0	0	0
COCCn1c(-c2cc(OC)c(OC)c(OC)c2)nc2oc3cc(OC)ccc3c(=O)c2c1=O	0	0	55	0	0	0
CCSc1nnc(-c2ccncc2)o1	0	0	0	0	0	0
SMILES	Mdm2-MdmX inh	T cruzi inh	SKKanGAS inh	CSC inhib	Beta cell apopt	Calb FLC
COc1cc2c(cc1OC)-c1cc3ccc4c(c3c[n+]1CC2)OCO4	0	0	0	0	0	0
O=C(C[C@H]1C/C=C\CC[C@@H](Cc2ccc(F)cc2)C(=O)O[C@@H](c2ccccc2)CNC1=O)N[C@@H](CO)Cc1ccccc1	0	-	-	0	0	-
O=C(CN1CCOCC1)N/N=C/c1ccco1	0	0	0	0	-	0
Cc1ccc(C)c(S(=O)(=O)c2c(C)cc(C)nc2Cl)c1	0	0	0	0	0	0
Cc1noc(C)c1S(=O)(=O)N(CCc1ccccc1)Cc1ccccc1	0	0	54.4	0	0	0
CCCCCCSc1cccc(-c2nc3cc(C)ccn3c2NC2CCCCC2)c1	0	0	0	83.3	0	0
CC(=O)Cc1cc(O)c2ccccc2c1OC(=O)c1ccc(Br)cc1	0	0	0	0	108	0
CCCN(CC(=O)Nc1ccccc1OC)C(=O)c1ccncc1	0	0	?	-	0	0
COc1ccc(C(=O)NNC(=S)NC(=O)c2ccc(Cl)cc2)cc1	0	0	79	0	0	88
COCCNC(=O)CSc1cc(=O)n(C)c2cc(Cl)ccc12	0	0	0	0	0	0
Cc1cccc(NC(=O)c2nc[nH]c2C(=O)N[C@@H](CC(C)C)C(=O)OCc2ccccc2)c1	0	0	92.2	-	0	0
O=[N+]([O-])c1ccc(C2CCCC/C2=N/OCc2ccc(F)cc2)c([N+](=O)[O-])c1 (stereo not given)	0	61.0	0	0	0	115.2
